# Compound activity (PubChem BioAssay)
# T cruzi growth-1 – blocks T. cruzi growth in NIH3T3 culture; inhibition, % at 8.34 µM; T. cruzi beta-gal in NIH3T3, GalScreen luminescence, 90 h; AID 624255; actives 5.9% (n = 77,000);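 active = mean inhibition above about 93%, with at least 55% of replicates each passing it, limit read from the data, passing the limit was not always enough; inconclusive = only one of those two conditions holds; inactive = neither condition holds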
# IDH1 R132H inh – blocks human IDH1 R132H reductase activity | inhibition, % at 10 µM | O75874 | actives 0.18% (n = 70,000) | diaphorase/resazurin fluorescence, 60 min; in the data active = inhibition above about 34%; inconclusive = no clear call, values can overlap the other calls; inactive = below about 11%;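 also: 0% = DMSO and 100% = no enzyme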
# Target sequence (O75874 whole entry R132H): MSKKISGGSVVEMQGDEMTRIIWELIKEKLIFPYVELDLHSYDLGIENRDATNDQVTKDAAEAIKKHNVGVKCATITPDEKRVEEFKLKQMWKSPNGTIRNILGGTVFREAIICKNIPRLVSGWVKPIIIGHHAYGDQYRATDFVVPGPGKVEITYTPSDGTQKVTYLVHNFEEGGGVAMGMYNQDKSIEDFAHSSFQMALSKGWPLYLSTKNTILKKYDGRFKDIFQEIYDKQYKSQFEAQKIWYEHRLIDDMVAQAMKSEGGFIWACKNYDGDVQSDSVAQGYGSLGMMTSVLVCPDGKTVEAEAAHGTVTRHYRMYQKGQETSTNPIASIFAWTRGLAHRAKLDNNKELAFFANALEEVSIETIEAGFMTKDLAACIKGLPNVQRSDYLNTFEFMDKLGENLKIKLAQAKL
# KDM4C inh – inhibitors of human demethylase GASC-1 KDM4C; GST-KDM4C 2-372, H3K9me3 peptide, LANCE TR-FRET; inhibition, % at 12.5 µM; AID 720574; actives 0.15% (n = 96,000);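 active = mean replicate inhibition above about 25%, with at least 55% of replicates also reaching it, limit read from the data, passing the limit was not always enough; inconclusive = only one of those two conditions met; inactive = neither condition met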
# Target sequence (Q9H3R0 2-372 limits assumed): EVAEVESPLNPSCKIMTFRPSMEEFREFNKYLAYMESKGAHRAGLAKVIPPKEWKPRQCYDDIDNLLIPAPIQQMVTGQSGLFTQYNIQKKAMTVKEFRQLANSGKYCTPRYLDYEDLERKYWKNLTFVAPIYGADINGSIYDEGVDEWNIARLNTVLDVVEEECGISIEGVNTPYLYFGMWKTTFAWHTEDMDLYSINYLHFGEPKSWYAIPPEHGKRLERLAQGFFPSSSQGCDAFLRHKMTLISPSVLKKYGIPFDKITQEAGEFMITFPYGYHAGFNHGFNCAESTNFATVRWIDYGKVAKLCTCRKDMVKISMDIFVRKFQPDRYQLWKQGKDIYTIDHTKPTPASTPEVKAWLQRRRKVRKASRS
#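 Material: GST-tagged GASC-1 (JMJD2C) catalytic fragment, aa 2-372 / Quantity: enzyme final amount 10 nM / Medium: HEPES buffer, pH 7.5, plus ascorbate / Doses: one test concentration per compound / Incubation: 30 min reaction, 60 min detection, RT / Measured by: LANCE TR-FRET / Read-out: inhibition from TR-FRET ratio decrease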
# T cruzi growth-2 – Trypanosoma cruzi proliferation inhibition | shares compounds with T cruzi growth-1 | T. cruzi beta-gal in NIH3T3, GalScreen luminescence, 90 h | inhibition, % at 8.35 µM | actives 72% (n = 5,600);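 active = mean replicate inhibition above about 95% and at least 55% of replicates individually reaching it, limit read from the data; inconclusive = only one of the two criteria is met; inactive = neither criterion is met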
# T cruzi growth-3 – blocks T. cruzi growth in NIH3T3 host cells | shares compounds with T cruzi growth-1 | T. cruzi beta-gal in NIH3T3, GalScreen luminescence, 90 h | inhibition, % at 2.09 µM | actives 21% (n = 5,600);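 active = mean inhibition above about 95%, with at least 55% of replicates also reaching it, limit read from the data; inconclusive = meets just one of the two conditions; inactive = meets neither condition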;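 also: plate controls were neutral control median for no effect and positive control median for full effect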
# 3T3 cytotox – cytotoxicity in mouse NIH/3T3 fibroblasts. shares compounds with T cruzi growth-1. cytotoxicity (signal decrease), % at 8.35 µM. AID 651742. actives 14% (n = 5,600). NIH/3T3 viability, CellTiter-Glo ATP luminescence, 90 h;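 active = mean signal decrease across replicates above about 35% based on untreated-well scatter, with enough replicates individually passing, limit read from the data; inconclusive = no rule stated though some were filed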;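 also: 0% = median of neutral control wells and 100% = median of positive control wells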
# NIH3T3 tox 2 – NIH/3T3 (mouse) viability loss; shares compounds with T cruzi growth-1; NIH/3T3 viability, CellTiter-Glo ATP luminescence, 90 h; inhibition, % at 24.9 µM; actives 56% (n = 5,600);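 active = mean loss of cell viability signal at or above a set limit, and enough replicates individually reaching it; inconclusive = meets only the mean limit or only the replicate share; inactive = meets neither condition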;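 also: 0% = median of neutral control wells and 100% = median of positive control wells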
# Numbers without * were called inactive; ? = inconclusive; nt = no result given. The sample as a whole holds a higher share of hits than the screen did.
SMILES,T cruzi growth-1,IDH1 R132H inh,KDM4C inh,T cruzi growth-2,T cruzi growth-3,3T3 cytotox,NIH3T3 tox 2
COc1ccccc1-n1nnnc1SCC(=O)Nc1ccccc1SC,nt,0.0,nt,nt,nt,nt,nt
COc1ccc(C(C)=O)cc1CSc1nc2cc(C)c(C)cc2[nH]1,nt,-1.4,nt,nt,nt,nt,nt
CC(C)C#Cc1ccc2c(c1)O[C@H](CN(C)CC1CCOCC1)[C@@H](C)CN([C@@H](C)CO)S2(=O)=O,102.5*,-0.3,-0.9,97.8*,93.1,18.0,104.6*
C[C@@H]1CN([C@H](C)CO)C(=O)Cc2cc(N(C)C)ccc2O[C@H]1CN(C)Cc1ccc(C(F)(F)F)cc1,108.0*,-3.0,-0.1,89.5,64.2,3.7,14.3
O=C(O)CCC(NC(=O)c1ccc(I)cc1)C(=O)O (centres undefined),nt,-0.1,nt,nt,nt,nt,nt
C[C@H](CO)N1C[C@H](C)[C@@H](CN(C)C(=O)Nc2ccccc2)OCCCC[C@H](C)Oc2ccc(NC(=O)Nc3ccc(F)cc3)cc2C1=O,100.1*,nt,-0.4,?,-21.9,-10.5,24.0
C[C@@H]1CN([C@H](C)CO)C(=O)c2cc(NC(=O)NC3CCCCC3)ccc2O[C@@H](C)CCCCO[C@H]1CN(C)C(=O)Nc1ccc(F)cc1,nt,0.7,-1.9,nt,nt,nt,nt
CNC[C@H]1[C@@H](c2ccccc2)[C@@H](CO)N1C(=O)Nc1cccc(OC)c1,32.6,nt,-5.0,nt,nt,nt,nt
CC(=O)N1CCCCN2[C@H](CO)[C@@H](c3ccc(-c4ccc(C)cc4)cc3)[C@H]2C1,105.7*,nt,-0.9,2.6,-15.2,20.9,73.8*
N#Cc1cccc(-c2ccc3c(c2)[C@@H]2[C@@H](CCN2C(=O)c2ccc4c(c2)OCO4)[C@H](CO)N3)c1,?,nt,0.6,97.2*,72.8,29.8,48.0*
C=C1C[C@@]23CCC4[C@](C)(C(=O)O)CCC[C@@]4(C)[C@]2(O)CCC1C3 (some centres undefined),nt,0.1,nt,nt,nt,nt,nt
C[C@H](CO)N1C[C@H](C)[C@@H](CN(C)Cc2ccc(C(=O)Nc3ccccc3N)cc2)Oc2c(NC(=O)Nc3ccccc3)cccc2C1=O,87.3,nt,0.0,nt,nt,nt,nt
N#C[C@H]1[C@@H](c2ccc(-c3cccc(F)c3)cc2)[C@@H](CO)N1S(=O)(=O)c1cccc(F)c1,89.4,nt,0.5,nt,nt,nt,nt
O=C(C[C@H]1C[C@@H]2c3cc(NS(=O)(=O)c4ccc(F)cc4)ccc3O[C@@H]2[C@H](CO)O1)NCc1ccc(Oc2ccccc2)cc1,118.1*,0.1,-0.3,97.3*,32.0,-9.8,78.6*
CC(C)CC#Cc1ccc2c(c1)O[C@H](CN(C)CC1CCOCC1)[C@@H](C)CN([C@H](C)CO)S2(=O)=O,119.8,-2.9,0.2,nt,nt,nt,nt
CC(C)CC#Cc1cnc2c(c1)C(=O)N([C@@H](C)CO)C[C@@H](C)[C@@H](CN(C)Cc1ccc3c(c1)OCO3)O2,101.1*,5.2,4.0,105.4*,76.8,32.6,92.5*
COc1ccc(C#Cc2ccc3c(c2)O[C@H](CN(C)S(=O)(=O)c2ccccc2F)[C@@H](C)CN([C@H](C)CO)S3(=O)=O)cc1,nt,-0.1,-4.9,nt,nt,nt,nt
COc1ccc(OC)c(NC(=O)c2ccc(CSc3nnnn3C)cc2)c1,nt,-0.2,nt,nt,nt,nt,nt
C[C@@H]1CCCCO[C@H](CN(C)Cc2ccc(C(F)(F)F)cc2)[C@H](C)CN([C@@H](C)CO)C(=O)c2cc(NC(=O)Nc3ccccc3)ccc2O1,76.7,nt,-1.5,nt,nt,nt,nt
COc1ccc(-c2ccc([C@@H]3[C@@H](C#N)N(C(=O)C4CCOCC4)[C@H]3CO)cc2)cc1,56.7,nt,-0.9,nt,nt,nt,nt
CN(C)C(=O)c1cccc(-c2ccc3c(c2)[C@H]2[C@H](CCN2C(=O)c2ccccc2)[C@@H](CO)N3C)c1,102.3*,nt,0.9,99.7*,72.3,9.1,-4.9
Cc1nc(CSc2ncnc3sc4c(c23)CCCCC4)cs1,nt,-0.1,nt,nt,nt,nt,nt
Cc1noc(C)c1NC(=O)Nc1ccc2c(c1)C(=O)N([C@@H](C)CO)C[C@H](C)[C@@H](CN(C)S(=O)(=O)c1ccc(F)cc1)OCCCC[C@H](C)O2,13.3,0.5,2.1,nt,nt,nt,nt
C[C@@H]1CCCCO[C@@H](CN(C)Cc2ccc(Cl)c(Cl)c2)[C@@H](C)CN([C@@H](C)CO)C(=O)c2cc(NC(=O)Nc3ccccc3)ccc2O1,72.9,nt,0.0,nt,nt,nt,nt
C[C@H]1CN([C@@H](C)CO)S(=O)(=O)c2ccc(C#CC3CC3)cc2O[C@@H]1CN(C)Cc1ccccn1,109.0*,1.6,-1.4,91.0,71.0,27.1,79.9*
SMILES,T cruzi growth-1,IDH1 R132H inh,KDM4C inh,T cruzi growth-2,T cruzi growth-3,3T3 cytotox,NIH3T3 tox 2
CCCNC(=O)N[C@@H]1C=C[C@H](CC(=O)NC2CCCCC2)O[C@H]1CO,-50.7,0.0,1.9,nt,nt,nt,nt
C[C@@H]1CN([C@@H](C)CO)C(=O)c2cc(NC(=O)Nc3ccccc3)ccc2O[C@@H](C)CCCCO[C@@H]1CN(C)C(=O)Nc1ccc2c(c1)OCO2,11.4,8.2,-0.3,nt,nt,nt,nt
CC(C)NC(=O)N1CCCCN2[C@H](C1)[C@@H](c1ccc(C#Cc3ccccc3)cc1)[C@@H]2CO,76.3,nt,-1.4,nt,nt,nt,nt
C[C@H]1CN([C@@H](C)CO)S(=O)(=O)c2ccc(C#CC3CC3)cc2O[C@@H]1CN(C)C,-99.2,-0.8,1.1,nt,nt,nt,nt
CC1OC(OC2C(O[C@H]3OC[C@](O)(CO)[C@H]3O)COC(O[C@@H]3[C@@H](O)[C@@H](O)[C@H](OC4C(OC(=O)[C@]56CCC(C)(C)CC5C5=CCC7[C@@]8(C)C[C@H](O)[C@H](OC9OC(CO)C(O)C(O)C9O)[C@@](C)(CO)C8[C@H](O)C[C@@]7(C)[C@]5(C)CC6)OCC(O)C4O)O[C@H]3C)C2O)C(O)C(O)C1O (some centres undefined),nt,0.0,nt,nt,nt,nt,nt
C[C@@H]1CN([C@H](C)CO)C(=O)c2cc(NS(=O)(=O)c3ccc(F)cc3)ccc2O[C@@H](C)CCCCO[C@H]1CN(C)Cc1ccccc1,73.6,1.2,0.2,nt,nt,nt,nt
CC(C)CC#Cc1ccc([C@H]2[C@H]3CN(S(=O)(=O)c4ccc(F)cc4)CCCCN3[C@H]2CO)cc1,116.0*,nt,0.9,111.0*,94.5,21.4,11.5
CCCNC(=O)C[C@H]1C[C@@H]2c3cc(NC(=O)Nc4ccc(OC)cc4)ccc3O[C@@H]2[C@@H](CO)O1,41.2,0.2,0.4,nt,nt,nt,nt
CN(C)C(=O)[C@@H]1[C@@H](CO)[C@@H]2Cn3c(ccc(-c4cccc(F)c4)c3=O)[C@H]1N2Cc1ccccc1,102.8*,nt,0.5,13.0,15.3,-12.2,7.1
O=C(NC1CCCC1)N1CCCCN2[C@H](CO)[C@H](c3ccc(-c4ccncc4)cc3)[C@H]2C1,41.1,nt,-1.1,nt,nt,nt,nt
CCCNC(=O)[C@H]1[C@H](CO)[C@H]2Cn3c(cccc3=O)[C@@H]1N2C(=O)Nc1cc(F)ccc1F,100.9*,nt,0.0,?,4.1,20.7,9.4
O=C(N/N=C/c1ccc(F)c(Oc2ccccc2)c1)c1ccccn1,nt,-0.1,nt,nt,nt,nt,nt
C[C@H]1CN([C@@H](C)CO)C(=O)c2cc(N(C)C)ccc2O[C@@H]1CN(C)C(=O)Nc1ccccc1,nt,-3.1,4.2,nt,nt,nt,nt
C[C@@H]1CN([C@H](C)CO)S(=O)(=O)c2ccc(C#CC3CC3)cc2O[C@H]1CN(C)C(=O)Cc1ccncc1,79.4,6.6,0.8,nt,nt,nt,nt
C[C@H](CO)N1C[C@H](C)[C@H](CN(C)S(=O)(=O)c2cccc(C#N)c2)OCc2ccccc2-c2ccccc2C1=O,31.0,-1.8,-2.1,nt,nt,nt,nt
CCCC#Cc1ccc([C@@H]2[C@@H](C#N)N(C(=O)C3CCOCC3)[C@H]2CO)cc1,63.1,nt,-1.1,nt,nt,nt,nt
CN1C(=O)c2cc(NC(=O)C3CCCC3)ccc2OC[C@H]2O[C@@H](CC(=O)NCC3CC3)CC[C@@H]21,28.7,nt,-0.9,nt,nt,nt,nt
